This note sets out measurements from ChEMBL document CHEMBL2010649, “Metacridamides A and B, macrocycles from conidia of the entomopathogenic fungus Metarhizium acridum” (J Nat Prod, 2012).

SMILES strings stand for the structures. Calls of active or inactive are those of the source. No cut-off for these calls is given here.

In test [1] the test system is Caco-2. Kind of test: Cytotoxicity against human Caco2 cells after 72 hrs by XTT assay. It counts as functional, cell-based. As to conditions: Caco-2, 72 h. A digest of the protocol:
(§1)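 Cell viability measured by XTT cell proliferation kit (XTT Cell Proliferation Kit II) on Caco-2, MCF-7 and HepG2/C3A lines; IC50 values derived.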
(Tetrazolium dyes change colour on reduction, which living cells bring about.)

The nature of test [2]: Cytotoxicity against human HepG2/C3A cells after 72 hrs by XTT assay. It counts as functional, cell-based. A digest of the protocol:
as §1

Another test has as its system Botrytis cinerea. Kind of test: Antimicrobial activity against Botrytis cinerea at 100 ug/disk measured every 24 hrs for 4 days by disk diffusion assay. It counts as functional, organism-based. In short, it runs like this: (§2)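 Fungi grown on potato dextrose agar. Plates spread with 0.6 mL conidial suspension (ca. 1×10^6 conidia/mL H₂O) and dried 1 h. Sample applied in 10 μL MeOH to 7-mm paper disks, air-dried 1 h, placed on plates. Zones of inhibition read every 24 h for 4 days. Filipin 10 μg/disk positive control; MeOH 10 μL/disk negative control.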
(In general: In agar diffusion tests the substance spreads into inoculated agar from a disc or well.)

For the next test, the system named is Aedes aegypti. Kind of test: Insecticidal activity against Aedes aegypti larvae at 100 ug/ml. It counts as functional, organism-based.
Test [3] deals with MCF7. Kind of test: Cytotoxicity against human MCF7 cells after 72 hrs by XTT assay. It counts as functional, cell-based. The following applies: MCF7, 72 h. In short, it runs like this: as §1
Another test has as its system Drosophila melanogaster. Kind of test: Insecticidal activity against Drosophila melanogaster at 100 ug. The class given is functional, organism-based.
For a further test, the system named is Escherichia coli. Kind of test: Antimicrobial activity against Escherichia coli at 100 ug/disk measured every 24 hrs for 4 days by disk diffusion assay. It counts as functional, organism-based. A digest of the protocol: (§3)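 Bacteria grown on nutrient agar. Plates spread with 0.6 mL of a 24 h nutrient-broth culture and dried 1 h. Sample applied in 10 μL MeOH to 7-mm paper disks, air-dried 1 h, placed on plates. Zones of inhibition read every 24 h for 4 days. Tetracycline 10 μg/disk positive control; MeOH 10 μL/disk negative control.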

In the next test the test system is Beauveria bassiana. Kind of test: Antimicrobial activity against Beauveria bassiana ARSF 8354 at 100 ug/disk measured every 24 hrs for 4 days by disk diffusion assay. The class given is functional. In short, it runs like this:
as §2

The subject of the next test is Bacillus cereus. Kind of test: Antimicrobial activity against Bacillus cereus at 100 ug/disk measured every 24 hrs for 4 days by disk diffusion assay. The class given is functional, organism-based. A digest of the protocol: as §3
A further test relates to Colletotrichum acutatum. Kind of test: Antimicrobial activity against Colletotrichum acutatum at 100 ug/disk measured every 24 hrs for 4 days by disk diffusion assay. The class given is functional, organism-based. A digest of the protocol: as §2
For test [4], the system named is Caco-2. Kind of test: Cytotoxicity against human Caco2 cells at 100 uM after 72 hrs by XTT assay. It counts as functional, cell-based.
Test [5] has as its system MCF7. Kind of test: Cytotoxicity against human MCF7 cells at 100 uM after 72 hrs by XTT assay. It counts as functional, cell-based.

In general, IC50 refers to the concentration needed to halve the response being measured. Low readings indicate greater potency in that assay, high ones weaker potency in that assay. In the case of `CC[C@H](C)C[C@H](C)[C@H]1OC(=O)[C@H](Cc2ccccc2)NC(=O)/C(C)=C/[C@H](C)[C@@H](O)/C(C)=C/[C@H](C)[C@H](OC(C)=O)/C(C)=C/[C@@H]1C` [METACRIDAMIDE A], the IC50 came out at 6.2 µM in the test on Caco-2 [1], 10.8 µM in [2] and 11 µM with MCF7 [3]. Further, the “inhibition zone (IZ)” value in the test with Botrytis cinerea, in the test on Escherichia coli, in the test on Beauveria bassiana, in the test with Bacillus cereus and with Colletotrichum acutatum was “inactive” throughout. In addition, the outcome in the test on Aedes aegypti and with Drosophila melanogaster was inactive.

Consider `CC[C@H](C)C[C@H](C)[C@H]1OC(=O)[C@H](Cc2ccccc2)NC(=O)/C(C)=C/[C@H](C)[C@@H](O)/C(C)=C/[C@H](C)[C@H](O)/C(C)=C\[C@@H]1C` [METACRIDAMIDE B], for which, in test [2], the IC50 was 18.2 µM. In addition, the result with Caco-2 [4] and with MCF7 [5] was inactive.
